Published values of several laboratories.
Protocols differ between the studies behind these lines.
EIF2AK2: Interferon-induced, double-stranded RNA-activated protein kinase (EIF2AK2, Homo sapiens, UniProt P19525)
BCHE: Cholinesterase (BCHE, Homo sapiens, UniProt P06276)
CYSLTR1: Cysteinyl leukotriene receptor 1 (CYSLTR1, Homo sapiens, UniProt Q9Y271)

| Structure (SMILES) | target | observed | action | technique | tested at | inhibition [%] |
| --- | --- | --- | --- | --- | --- | --- |
| COc1ccc2c(c1)[nH]c1c(C)nccc12 | DNA dC->dU-editing enzyme APOBEC-3B (Homo sapiens, UniProt Q9UH17) | enzyme activity | inhibitor | fluorescence | 100 µM | 53.6 |
| C#Cc1n[nH]c2c(-c3cn([C@@H](C)c4ccccn4)c(=O)[nH]c3=O)cc(F)cc12 | Fibroblast growth factor receptor 1 (FGFR1, Homo sapiens, UniProt P11362) | enzyme activity | inhibitor | – | 0.1 µM | 5.4 |
| COCc1c(-c2cc3cc(C)cc(OC)c3s2)c2c(N)ncnn2c1CN1CCNC(=O)C1 | EIF2AK2 | cell-free assay | – | competition with immobilised ligand | 1 µM | 97.3 |
| C=CCn1c2cc(OC(=O)CCCCN3CCN(Cc4ccccc4)CC3)ccc2c2ccnc(C)c21 | BCHE | enzyme activity | inhibitor | Ellman | 1 µM | 38.5 |
| COc1ccc(S(=O)(=O)N2CCCCC2)cc1C | CYSLTR1 | ligand displacement | – | radioligand | 10 µM | < 30 |
| Cn1cc(-c2cc(F)cc(N3CCn4c(cc5c4CCCC5)C3=O)c2CO)cc(Nc2ccc(N3CCN(C4COC4)CC3)cn2)c1=O | Tyrosine-protein kinase Fgr (FGR, Homo sapiens, UniProt P09769) | enzyme activity | inhibitor | – | 0.1 µM | 40 |
| C=CCn1c2cc(OC(=O)CCCCN3CCN(Cc4cccc(F)c4)CC3)ccc2c2ccnc(C)c21 | BCHE | enzyme activity | inhibitor | Ellman | 1 µM | 17.3 |
| COc1cc(Nc2ncc(F)c(Nc3ccc4c(n3)NC(=O)C(C)(C)O4)n2)cc(OC)c1OC | EIF2AK2 | binding | – | competition with immobilised ligand | 10 µM | 86 |
| C=CCn1c2cc(OC(=O)CCCCN3CCN(Cc4ccccc4Cl)CC3)ccc2c2ccnc(C)c21 | BCHE | enzyme activity | inhibitor | Ellman | 1 µM | 46.1 |
| CC(C)C[C@H](NC(=O)[C@H](Cc1ccccc1)NC(=O)c1cnccn1)B(O)O | Plasma kallikrein (KLKB1, Homo sapiens, UniProt P03952) | enzyme activity | inhibitor | – | 33 µM | 94.2 |
| CN(CCN1CCC(OC(=O)Nc2ccccc2-c2ccccc2)CC1)C(=O)c1ccc(CN2CCC(C(N)=O)CC2)cc1 | Melanocortin receptor 4 (MC4R, Homo sapiens, UniProt P32245) | ligand displacement | – | radioligand | 1 µM | 1 |
| C=CCn1c2cc(OC(=O)CCCCN3CCN(Cc4ccccc4C)CC3)ccc2c2ccnc(C)c21 | BCHE | enzyme activity | inhibitor | Ellman | 1 µM | 39.8 |
| O=C(Nc1cccnn1)N1CCN([C@@H]2CCOc3cc(C(F)(F)F)ccc32)CC1 | CYSLTR1 | ligand displacement | – | – | 20 µM | 6 |
